# Measurements taken from ChEMBL document CHEMBL2331531, “Synthesis and biological evaluation of urea derivatives as highly potent and selective rho kinase inhibitors” (J Med Chem, 2013).
# What was measured:
# [1] = Oral bioavailability in Sprague-Dawley rat at 2 mg/kg by LC-MS/MS analysis; type: ADME, organism-based; details: in vivo
# [2] = Cmax in Sprague-Dawley rat at 1 mg/kg, iv by LC-MS/MS analysis; type: ADME, organism-based; design: dose 1 mg/kg, route intravenous; details: in vivo
# [3] = AUC in Sprague-Dawley rat at 1 mg/kg, iv by LC-MS/MS analysis; type: ADME, organism-based, Plasma; design: dose 1 mg/kg, route intravenous; details: Sprague-Dawley, plasma
# [4] = Half life in Sprague-Dawley rat at 1 mg/kg, iv by LC-MS/MS analysis; type: ADME, organism-based; design: dose 1 mg/kg, route intravenous; details: in vivo
# [5] = Volume of distribution in Sprague-Dawley rat at 1 mg/kg, iv by LC-MS/MS analysis; type: ADME, organism-based; design: dose 1 mg/kg, route intravenous; details: in vivo
# [6] = Clearance in Sprague-Dawley rat at 1 mg/kg, iv by LC-MS/MS analysis; type: ADME, organism-based; design: dose 1 mg/kg, route intravenous; details: in vivo
# [7] = target: CYP3A4 (Homo sapiens, UniProt P08684); test: Inhibition of CYP3A4 (unknown origin)-mediated midazolam hydroxylation to 1'-Hydroxymidazolam at 10 uM relative to control; type: ADME; details: probe midazolam
# [8] = target: CYP2D6 (Homo sapiens, UniProt P10635); test: Inhibition of CYP2D6 (unknown origin)-mediated bufuralol hydroxylation to 4'-Hydroxybufuralol at 10 uM relative to control; type: ADME; details: probe bufuralol
# [9] = target: CYP2C9 (Homo sapiens, UniProt P11712); test: Inhibition of CYP2C9 (unknown origin)-mediated tolbutamide hydroxylation to hydroxy tolbutamide at 10 uM relative to control; type: ADME; details: probe tolbutamide
# [10] = target: T1, CYP1A2 (Homo sapiens, UniProt P05177); test: Inhibition of CYP1A2 (unknown origin)-mediated phenaceten demethylation to acetaminophen at 10 uM relative to control; type: ADME; details: probe phenacetin (printed: phenaceten)
# T1 sequence (P05177 whole entry): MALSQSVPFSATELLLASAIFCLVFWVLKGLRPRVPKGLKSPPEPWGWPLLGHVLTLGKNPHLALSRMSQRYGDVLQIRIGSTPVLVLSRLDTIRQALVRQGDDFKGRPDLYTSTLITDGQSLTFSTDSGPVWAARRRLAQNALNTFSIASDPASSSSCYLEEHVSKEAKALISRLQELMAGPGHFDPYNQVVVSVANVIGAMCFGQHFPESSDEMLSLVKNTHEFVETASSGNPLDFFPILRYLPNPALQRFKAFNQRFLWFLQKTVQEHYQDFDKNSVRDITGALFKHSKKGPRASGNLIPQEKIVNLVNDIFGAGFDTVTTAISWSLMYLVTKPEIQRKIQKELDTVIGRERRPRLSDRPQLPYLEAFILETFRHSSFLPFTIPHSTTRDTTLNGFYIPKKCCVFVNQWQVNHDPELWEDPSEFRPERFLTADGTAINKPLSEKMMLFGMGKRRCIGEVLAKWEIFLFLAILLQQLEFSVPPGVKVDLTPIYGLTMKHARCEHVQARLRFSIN
# [11] = target: Rho-associated protein kinase 1 (Homo sapiens, UniProt Q13464); test: Inhibition of ROCK1 (unknown origin) after 4 hrs by HTRF assay
# [12] = target: MAP kinase p38 (Homo sapiens, UniProt O15264+Q15759+Q16539+P53778); test: Inhibition of p38 (unknown origin) using biotinylated Flag-ATF2 as substrate after 30 mins by HTRF assay; type: protein assay
# [13] = target: Mitogen-activated protein kinase 10 (Homo sapiens, UniProt P53779); test: Inhibition of JNK3 alpha1 (unknown origin) using biotinylated Flag-ATF2 as substrate after 15 mins by HTRF assay
# [14] = target: Serine/threonine-protein kinase MRCK alpha (Homo sapiens, UniProt Q5VT25); test: Inhibition of MRCKalpha (unknown origin) using LCD-AKRRRRLSSLRA-NH2 as substrate after 75 mins by luminescence assay in presence of [33P]ATP
# [15] = Inhibition of PKA (unknown origin) after 70 mins by luminescence assay; design: species or system Homo sapiens
# [16] = Half life in human liver microsomes; type: ADME, Microsome
# [17] = target: Rho-associated protein kinase 2 (Homo sapiens, UniProt O75116); test: Inhibition of ROCK2 (unknown origin) after 4 hrs by HTRF assay
# [18] = Inhibition of ROCK-mediated myosin light chain bisphosphorylation in rat A7R5 cells after 1 hr by fluorescence assay in presence of L-alpha-lysophosphatidic acid; type: cell-based
# How it was run: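 A7r5 cells in 20% FBS DMEM, plated 5000/well overnight, serum-starved 4 h in 0.05% FBS DMEM; compound 13333 nM to 18 nM final for 1 h, then 10 μM LPA 10 min; fixed, permeabilized, anti-ppMLC plus IR800 secondary; infrared scan, ppMLC signal normalized to TO-PRO-3 nuclear signal. IC50 as mean of two or more experiments.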
# [19] = Aqueous solubility in potassium phosphate buffer at pH 5.5 after 24 hrs by HPLC analysis; type: physicochemical; details: pH 5.5, 24 h
# [20] = target: Cytochrome P450 3A4 (Homo sapiens, UniProt P08684); test: Inhibition of CYP3A4 (unknown origin)-mediated midazolam hydroxylation to 1'-Hydroxymidazolam; type: ADME
# [21] = target: Cytochrome P450 2D6 (Homo sapiens, UniProt P10635); test: Inhibition of CYP2D6 (unknown origin)-mediated bufuralol hydroxylation to 4'-Hydroxybufuralol; type: ADME
# [22] = target: Cytochrome P450 2C9 (Homo sapiens, UniProt P11712); test: Inhibition of CYP2C9 (unknown origin)-mediated tolbutamide hydroxylation to hydroxy tolbutamide; type: ADME
# [23] = target: T2, Cytochrome P450 1A2 (Homo sapiens, UniProt P05177); test: Inhibition of CYP1A2 (unknown origin)-mediated phenaceten demethylation to acetaminophen; type: ADME
# T2 sequence (P05177 whole entry): T1 sequence (P05177 whole entry)
# Mitogen-activated protein kinase 10, sequence (P53779 whole entry): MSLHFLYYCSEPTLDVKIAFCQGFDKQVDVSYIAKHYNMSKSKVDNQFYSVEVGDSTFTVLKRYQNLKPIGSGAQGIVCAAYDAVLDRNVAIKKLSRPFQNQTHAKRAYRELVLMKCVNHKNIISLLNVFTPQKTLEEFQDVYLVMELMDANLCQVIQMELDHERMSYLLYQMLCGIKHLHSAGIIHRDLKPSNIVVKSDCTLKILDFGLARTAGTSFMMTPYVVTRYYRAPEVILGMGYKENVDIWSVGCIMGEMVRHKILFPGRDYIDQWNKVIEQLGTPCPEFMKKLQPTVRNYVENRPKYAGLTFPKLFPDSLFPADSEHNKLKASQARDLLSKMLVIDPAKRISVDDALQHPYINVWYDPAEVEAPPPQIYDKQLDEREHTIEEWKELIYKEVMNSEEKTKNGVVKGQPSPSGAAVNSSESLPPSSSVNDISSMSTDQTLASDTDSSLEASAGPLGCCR
# Cytochrome P450 2D6, sequence (P10635 whole entry): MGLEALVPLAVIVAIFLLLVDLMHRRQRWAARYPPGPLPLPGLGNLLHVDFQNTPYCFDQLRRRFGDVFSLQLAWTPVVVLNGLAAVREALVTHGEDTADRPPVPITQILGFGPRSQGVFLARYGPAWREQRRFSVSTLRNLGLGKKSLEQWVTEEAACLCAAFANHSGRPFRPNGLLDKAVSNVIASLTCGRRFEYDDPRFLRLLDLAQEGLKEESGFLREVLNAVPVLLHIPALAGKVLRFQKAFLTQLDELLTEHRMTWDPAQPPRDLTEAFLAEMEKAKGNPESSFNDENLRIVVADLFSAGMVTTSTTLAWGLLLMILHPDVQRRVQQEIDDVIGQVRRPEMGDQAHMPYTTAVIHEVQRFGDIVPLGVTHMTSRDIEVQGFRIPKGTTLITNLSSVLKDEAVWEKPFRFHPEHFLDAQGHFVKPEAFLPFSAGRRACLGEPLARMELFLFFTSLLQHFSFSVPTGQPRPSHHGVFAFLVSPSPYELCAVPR
# CYP2D6, sequence (P10635 whole entry): as above
# Cytochrome P450 3A4, sequence (P08684 whole entry): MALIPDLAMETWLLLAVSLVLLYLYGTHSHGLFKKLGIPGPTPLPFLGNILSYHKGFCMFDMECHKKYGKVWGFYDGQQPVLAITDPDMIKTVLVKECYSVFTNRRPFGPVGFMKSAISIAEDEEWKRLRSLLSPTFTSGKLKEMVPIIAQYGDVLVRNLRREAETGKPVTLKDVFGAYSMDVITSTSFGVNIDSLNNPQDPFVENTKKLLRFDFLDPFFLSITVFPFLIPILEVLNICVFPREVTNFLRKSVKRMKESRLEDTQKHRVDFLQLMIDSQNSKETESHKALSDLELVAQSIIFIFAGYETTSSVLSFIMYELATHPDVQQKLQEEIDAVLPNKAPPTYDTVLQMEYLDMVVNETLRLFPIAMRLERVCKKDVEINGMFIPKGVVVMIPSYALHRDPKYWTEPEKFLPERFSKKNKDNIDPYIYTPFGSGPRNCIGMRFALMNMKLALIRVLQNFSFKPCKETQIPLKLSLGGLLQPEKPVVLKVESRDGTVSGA
# CYP3A4, sequence (P08684 whole entry): as above
# Serine/threonine-protein kinase MRCK alpha, sequence (Q5VT25 whole entry): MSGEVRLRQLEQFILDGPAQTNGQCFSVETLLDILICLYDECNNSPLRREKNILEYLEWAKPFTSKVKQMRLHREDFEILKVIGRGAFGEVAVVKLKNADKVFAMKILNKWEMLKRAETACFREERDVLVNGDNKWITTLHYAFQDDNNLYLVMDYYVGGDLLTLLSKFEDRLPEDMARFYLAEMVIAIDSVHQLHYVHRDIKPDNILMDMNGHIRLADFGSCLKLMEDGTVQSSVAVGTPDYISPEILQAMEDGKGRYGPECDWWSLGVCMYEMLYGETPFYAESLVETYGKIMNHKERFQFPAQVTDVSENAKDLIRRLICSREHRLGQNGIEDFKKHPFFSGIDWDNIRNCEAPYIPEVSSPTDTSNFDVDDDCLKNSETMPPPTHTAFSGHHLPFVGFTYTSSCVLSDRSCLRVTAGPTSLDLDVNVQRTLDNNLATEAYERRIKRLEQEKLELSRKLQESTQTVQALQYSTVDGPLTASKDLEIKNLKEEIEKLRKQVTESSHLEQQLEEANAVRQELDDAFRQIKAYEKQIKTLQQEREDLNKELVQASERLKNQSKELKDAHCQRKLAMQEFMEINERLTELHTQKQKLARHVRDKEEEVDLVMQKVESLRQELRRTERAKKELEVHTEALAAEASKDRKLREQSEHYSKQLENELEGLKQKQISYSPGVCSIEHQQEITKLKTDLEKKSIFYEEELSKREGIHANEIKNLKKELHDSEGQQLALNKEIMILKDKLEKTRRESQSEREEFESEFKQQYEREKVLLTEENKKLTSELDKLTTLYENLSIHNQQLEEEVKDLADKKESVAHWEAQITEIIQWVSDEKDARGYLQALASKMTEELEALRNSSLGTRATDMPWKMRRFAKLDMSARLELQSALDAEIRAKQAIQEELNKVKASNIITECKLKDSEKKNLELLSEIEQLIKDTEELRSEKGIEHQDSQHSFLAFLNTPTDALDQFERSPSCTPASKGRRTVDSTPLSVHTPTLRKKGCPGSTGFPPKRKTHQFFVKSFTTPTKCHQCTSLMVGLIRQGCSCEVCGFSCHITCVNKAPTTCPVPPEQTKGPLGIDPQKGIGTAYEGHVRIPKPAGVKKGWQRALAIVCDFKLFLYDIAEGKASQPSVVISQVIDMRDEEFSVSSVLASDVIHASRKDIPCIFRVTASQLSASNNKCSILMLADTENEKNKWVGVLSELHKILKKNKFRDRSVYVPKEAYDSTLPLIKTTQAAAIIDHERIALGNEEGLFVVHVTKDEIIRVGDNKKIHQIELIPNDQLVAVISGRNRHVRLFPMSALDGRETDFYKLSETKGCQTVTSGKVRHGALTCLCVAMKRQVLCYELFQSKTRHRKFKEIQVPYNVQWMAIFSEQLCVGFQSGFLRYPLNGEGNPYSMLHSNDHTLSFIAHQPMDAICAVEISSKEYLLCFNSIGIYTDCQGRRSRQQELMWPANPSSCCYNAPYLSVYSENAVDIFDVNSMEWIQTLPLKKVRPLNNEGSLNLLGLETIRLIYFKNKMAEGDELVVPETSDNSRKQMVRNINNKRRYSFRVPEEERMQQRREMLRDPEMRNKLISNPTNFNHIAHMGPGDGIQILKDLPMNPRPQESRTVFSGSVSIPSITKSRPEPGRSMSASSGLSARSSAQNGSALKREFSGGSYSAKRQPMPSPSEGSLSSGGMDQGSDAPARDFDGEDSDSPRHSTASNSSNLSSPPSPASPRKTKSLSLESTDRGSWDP
# CYP2C9, sequence (P11712 whole entry): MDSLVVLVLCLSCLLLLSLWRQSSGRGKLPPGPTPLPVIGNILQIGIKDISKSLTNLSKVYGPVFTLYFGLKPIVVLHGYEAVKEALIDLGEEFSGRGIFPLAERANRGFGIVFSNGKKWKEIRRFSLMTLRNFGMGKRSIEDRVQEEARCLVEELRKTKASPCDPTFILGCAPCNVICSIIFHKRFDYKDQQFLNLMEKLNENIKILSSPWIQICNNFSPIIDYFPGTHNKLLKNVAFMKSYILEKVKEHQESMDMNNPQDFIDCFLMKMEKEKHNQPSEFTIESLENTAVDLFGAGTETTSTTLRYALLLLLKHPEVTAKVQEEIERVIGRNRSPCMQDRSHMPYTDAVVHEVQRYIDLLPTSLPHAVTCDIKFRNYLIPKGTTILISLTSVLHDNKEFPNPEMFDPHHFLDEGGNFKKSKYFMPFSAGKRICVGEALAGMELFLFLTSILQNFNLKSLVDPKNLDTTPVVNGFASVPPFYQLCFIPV
# Cytochrome P450 2C9, sequence (P11712 whole entry): as above
SMILES,bioavailability [1],Cmax [2],AUC [3],half-life [4],Vd [5],clearance [6],inhibition at 10 µM [7],inhibition at 10 µM [8],inhibition at 10 µM [9],inhibition at 10 µM [10],IC50 [11],IC50 [12],IC50 [13],IC50 [14],IC50 [15],half-life [16],IC50 [17],IC50 [18],solubility [19],IC50 [20],further results
O=C(Nc1ccc(-c2cn[nH]c2)cc1)NC(CCO)c1cccc(F)c1 (stereo not given),28%,9200 nM,9.5 µM·h,2.1 h,0.7 L/kg,4.9 mL/min/kg,23%,41%,71%,-2%,10 nM,> 20000 nM,> 20000 nM,6400 nM,580 nM,> 2 h,2 nM,32 nM,–,–,–
CCN(Cc1cccc(OC)c1)C(=O)Nc1ccc(-c2cn[nH]c2)cc1O[C@H]1CCN(C)C1,11%,1100 nM,1.3 µM·h,1 h,2.6 L/kg,30 mL/min/kg,53%,83%,65%,9%,4 nM,> 20000 nM,> 20000 nM,1550 nM,6700 nM,–,1 nM,–,soluble,–,–
COc1cccc(CN(CCO)C(=O)Nc2ccc(-c3cn[nH]c3)cc2)c1,51%,3800 nM,4.2 µM·h,1.6 h,1 L/kg,11.2 mL/min/kg,37%,38%,95%,-23%,6 nM,> 20000 nM,> 20000 nM,4310 nM,2990 nM,0.4 h,1 nM,19 nM,–,35000 nM,IC50 [21]: 40000 nM; IC50 [22]: 2000 nM; IC50 [23]: > 100000 nM
COc1cccc(CN(CCN(C)C)C(=O)Nc2ccc(-c3cn[nH]c3)cc2)c1,10%,330 nM,0.2 µM·h,1 h,14 L/kg,176 mL/min/kg,34%,85%,35%,-29%,6 nM,> 20000 nM,> 20000 nM,8700 nM,456 nM,0.567 h,1 nM,4 nM,soluble,80000 nM,IC50 [21]: 3000 nM; IC50 [22]: 30000 nM; IC50 [23]: > 100000 nM
COc1cccc(CN(CCN2CCCC2)C(=O)Nc2ccc(-c3cn[nH]c3)cc2)c1,0%,480 nM,0.6 µM·h,1 h,4.4 L/kg,71 mL/min/kg,34%,88%,24%,0%,13 nM,> 20000 nM,> 20000 nM,–,541 nM,0.417 h,3 nM,6 nM,soluble,–,–
COc1cccc(CN(CCN2CCOCC2)C(=O)Nc2ccc(-c3cn[nH]c3)cc2)c1,4%,1200 nM,0.6 µM·h,2.2 h,3.5 L/kg,63 mL/min/kg,51%,82%,68%,-37%,58 nM,> 20000 nM,> 20000 nM,–,3820 nM,0.05 h,13 nM,138 nM,soluble,–,–
COc1cccc(CN(CCN2CCCCC2)C(=O)Nc2ccc(-c3cn[nH]c3)cc2)c1,0%,530 nM,0.4 µM·h,1 h,4.3 L/kg,86 mL/min/kg,61%,87%,56%,18%,14 nM,> 20000 nM,> 20000 nM,–,338 nM,0.183 h,5 nM,17 nM,soluble,–,–
COc1cccc(CN(C)C(=O)Nc2ccc(-c3cn[nH]c3)cc2)c1,48%,2600 nM,5.9 µM·h,1 h,1.1 L/kg,9.4 mL/min/kg,27%,45%,96%,9%,4 nM,> 20000 nM,> 20000 nM,1850 nM,1810 nM,0.383 h,1 nM,–,–,> 100000 nM,IC50 [21]: > 100000 nM; IC50 [22]: 600 nM; IC50 [23]: > 100000 nM
